Here are results for 4 molecules from ChEMBL document CHEMBL1150676, “Two new biologically active triterpenoidal saponins acylated with salicylic acid from Albizia adianthifolia” (J Nat Prod, 2003).

Active and inactive are the calls of the source. The calls are words filed in the database; no cut-off is given here.

The subject of data set [1] is Jurkat. Briefly: Immunomodulatory effect in human Jurkat cells assessed as cell proliferation stimulation index at 1 to 10 uM by [3H]thymidine incorporation assay.
A short description of data set [2]: Toxicity in sheep erythrocytes assessed as induction of hemolysis. The conditions noted are these: read-out: HD50 (the source's name). The class given is cell-based, Ovis aries, Erythrocyte. The essentials:
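Hemolysis measured on sheep erythrocytes, tested up to 400 μg/mL. Activity expressed as HC50 (μg/mL).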

In data set [3] the test system is Jurkat. Briefly: Cytotoxicity against human Jurkat cells at 1 uM. The class given is functional, cell-based. In outline:
(§1)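 Jurkat human T-cell leukemia cells exposed to compounds at 10⁻²–10 μM. Proliferation read by ³H-thymidine incorporation and expressed as stimulation index (SI). Mean ± SE, n = 4.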

Data set [4] relates to Jurkat. Briefly: Cytotoxicity against human Jurkat cells at =>10 uM. The class given is functional, cell-based. In outline: as §1
Data set [5] concerns Jurkat. Briefly: Inhibition of human Jurkat cell proliferation at 1 uM by [3H]thymidine incorporation assay. On the technique in general: Incorporation of labelled thymidine or its analogues reports DNA synthesis.
The subject of data set [6] is Jurkat. Briefly: Immunomodulatory effect in human Jurkat cells assessed as cell proliferation stimulation index at 0.01 uM by [3H]thymidine incorporation assay.
In data set [7] the test system is Jurkat. Briefly: Immunomodulatory effect in human Jurkat cells by [3H]thymidine incorporation assay.

For the molecule `CC(=O)N[C@H]1[C@H](O[C@H]2CC[C@]3(C)[C@H]4CC=C5[C@@H]6CC(C)(C)[C@@H](O)C[C@]6(C(=O)O)[C@H](O)C[C@@]5(C)[C@]4(C)CC[C@H]3C2(C)C)O[C@H](CO[C@@H]2O[C@H](C)[C@H](O)[C@H](O)[C@H]2O[C@@H]2OC[C@@H](O)[C@H](O)[C@H]2O)[C@@H](O)[C@@H]1O`, the outcome in the data set on Jurkat [1] was Active. Besides, the HC50 in data set [2] was > 400 µg/mL. Further, in the data set on Jurkat [3], the Activity result was “Not toxic”.
As to `C=CC(C)(CC/C=C(\CO)C(=O)O[C@H]1C[C@]2(C(=O)O)[C@H](O)C[C@]3(C)C(=CC[C@@H]4[C@@]5(C)CC[C@H](O[C@@H]6O[C@H](CO[C@@H]7O[C@H](C)[C@H](O)[C@H](O)[C@H]7O[C@@H]7OC[C@@H](O)[C@H](O)[C@H]7O)[C@@H](O)[C@H](O)[C@H]6O[C@@H]6O[C@H](CO)[C@@H](O)[C@H](O)[C@H]6O)C(C)(C)[C@@H]5CC[C@]43C)[C@@H]2CC1(C)C)O[C@@H]1O[C@@H](C)[C@H](O)[C@@H](O)[C@@H]1O` (stereo not given in full), the HC50 in data set [2] is > 400 µg/mL. The Activity result in the data set with Jurkat [4] was “Toxic”.
As for `CC(=O)N[C@H]1[C@H](O[C@H]2CC[C@]3(C)[C@H]4CC=C5[C@@H]6CC(C)(C)[C@@H](OC(=O)c7ccccc7O)C[C@]6(C(=O)O[C@@H]6O[C@H](CO)[C@@H](O)[C@H](O)[C@H]6O[C@@H]6O[C@@H](C)[C@H](O[C@@H]7O[C@@H](CO)[C@H](O)[C@H]7O)[C@@H](O[C@@H]7O[C@H](CO)[C@@H](O)[C@H](O)[C@H]7O)[C@H]6O)[C@H](O)C[C@@]5(C)[C@]4(C)CC[C@H]3C2(C)C)O[C@H](CO[C@@H]2O[C@H](C)[C@H](O)[C@H](O)[C@H]2O[C@@H]2OC[C@@H](O)[C@H](O)[C@H]2O)[C@@H](O)[C@@H]1O` [ADIANTHIFOLIOSIDE A], the HC50 in data set [2] amounted to 17.5 µg/mL. In the data set with Jurkat [3], the Activity result is “Toxic”.
Regarding `C[C@@H]1O[C@@H](O[C@H]2[C@H](OC(=O)[C@]34C[C@H](OC(=O)c5ccccc5O)C(C)(C)C[C@H]3C3=CC[C@@H]5[C@@]6(C)CC[C@H](O[C@@H]7O[C@H](CO[C@@H]8O[C@H](C)[C@H](O)[C@H](O)[C@H]8O[C@@H]8OC[C@@H](O)[C@H](O)[C@H]8O)[C@@H](O)[C@H](O)[C@H]7O[C@@H]7O[C@H](CO)[C@@H](O)[C@H](O)[C@H]7O)C(C)(C)[C@@H]6CC[C@@]5(C)[C@]3(C)C[C@H]4O)O[C@H](CO)[C@@H](O)[C@@H]2O)[C@H](O)[C@H](O[C@@H]2O[C@H](CO)[C@@H](O)[C@H](O)[C@H]2O)[C@H]1O[C@@H]1O[C@@H](CO)[C@H](O)[C@H]1O` [ADIANTHIFOLIOSIDE B], in the data set with Jurkat [5], the outcome was Active. In addition, the Activity with Jurkat [6] was 1.21; with Jurkat [7] it was “Dose-dependent effect”.
